High-throughput results deposited in PubChem BioAssay by several laboratories.
ABCG2 block: blocks JC-1 efflux by human ABCG2 transporter. Q9UNQ0. IgMXP3 cells, flow cytometry. inhibition, % at 6.6 µM. 0.1% of 190,000 active. AID 1325;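 active = inhibition above 80%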
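Test system: IgMXP3 (ABCG2) plus far-red-tagged CCRF-Adr (ABCB1) cells / Amount: 3 million cells/mL in well / Reagent: JC-1 transporter substrate / Timing: 10 min compound exposure, 25 °C / Signal: flow cytometry, 530 nm JC-1 signal / Read-out: percent efflux inhibition, scaled nicardipine 100% to DMSO 0% / Benchmarks: nicardipine as high control, DMSO as low control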
Redox H2O2 prof: compounds producing H2O2 with reducing agent – biochemical, NIH compound library profiling, artefact control for MLSCN library redox annotation, primary screen | DTT-dependent redox cycling H2O2, phenol red/HRP absorbance; 100% = 100 µM peroxide control, 0% = buffer | activation, % at 10 µM | 0.03% of 200,000 active;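 active = activation of at least 50% relative to the plate's high and low controls in the primary single-dose screen; inactive = activation below 50%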;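 also: compound incubated with DTT at 0.8 mM final as the reducing agent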
ABCB1 block: blocks JC-1 efflux by human ABCB1 transporter. 0.067% of 190,000 active. AID 1326. CCRF-Adr cells, flow cytometry. inhibition, % at 6.6 µM. P08183; in the data active = inhibition above about 40%;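 also: higher value means more JC-1 retained so stronger ABCB1 efflux block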
Avidin fluor: avidin bead compound fluorescence profile | Avidin beads, compound fluorescence 488/530 nm, flow cytometry; hits give high values | fluorescence (KMESF) at 10 µM | 0.38% of 220,000 active | AID 1775; in the data active = fluorescence above about 47
GSH fluor: compound fluoresces at 488/530 nm on GSH beads; GSH beads flow cytometry, compound fluorescence 488/530 nm; hits give high values; fluorescence (KMESF) at 10 µM; 0.25% of 190,000 active; AID 1776; in the data active = fluorescence above about 89;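 also: glutathione beads carrying GST-tagged Bcl family fusion proteins plus one bare bead set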
Large screens that a line does not name were inactive. This is a sample that favours compounds with a hit; in the whole collection about 0.72% have one here.

COc1cccc(-n2c(SCC#N)nnc2-c2cnccn2)c1	GSH fluor 247
COCCN1C(=O)c2ccccc2C(C(=O)Nc2ccc3c(c2)OCCO3)C1c1ccc(F)cc1 (stereo not given)	Avidin fluor 62
C(=N\Nc1ccccc1)/c1nc2ccccc2s1	none (no result: ABCG2 block, Redox H2O2 prof, ABCB1 block, GSH fluor)
O=C(CCc1nc2ccccc2c(=O)[nH]1)NC1CCN(Cc2ccccc2)CC1	GSH fluor 256
CCOc1c(OC(C)=O)ccc(/C=C2\N=C(SCC)SC2=O)c1[N+](=O)[O-]	Avidin fluor 78
O=S(=O)(CCc1ccccc1)/N=C/c1cccs1	Avidin fluor 51
OCC1(CCc2ccccc2)CCN(Cc2cccn2-c2cccnc2)CC1	none
COC(=O)c1ccccc1NC(=O)c1nc2nc(C)cc(C)n2n1	Avidin fluor 134
c1ccc(-c2cnn3c(-c4ccccc4)c(-c4ccccc4)nc3n2)cc1	ABCG2 block 171.9, ABCB1 block 42.5
Cc1cnc(C(=O)OCc2ccc(COC(=O)c3cnc(C)cn3)cc2)cn1	Avidin fluor 69
CCCCn1c(SCC(=O)N2CC(C)CC(C)C2)nc2cc(S(N)(=O)=O)ccc21 (stereo not given)	GSH fluor 262
NC(=S)NNC(=O)c1cccc(Br)c1	none
Cc1ccc(N2C(=O)CC(Sc3nc4ccccc4o3)C2=O)cc1Cl (stereo not given)	none
Cc1cc(C)n2nc(C(=O)OCCOc3ccc(F)cc3)nc2n1	none
COc1ccc(S(=O)(=O)N[C@H](C(=O)O)C(C)C)cc1	ABCB1 block 53.8
COc1ccc(-c2nnn(CC(=O)N3CCOCC3)n2)cc1	Avidin fluor 79
Cc1cccc(CNc2ccc(C(CC(N)=O)NC(=O)c3cccc(Br)c3)cc2[N+](=O)[O-])c1 (stereo not given)	none (no result: ABCG2 block, Redox H2O2 prof, ABCB1 block, GSH fluor)
CC(=O)c1ccc(NC(=O)C2(c3ccccc3)CCOCC2)cc1	none
CCOC(=O)c1cc(-c2ccc(F)cc2)n(CC(=O)NC(C)CC)c1C (stereo not given)	none
C=C(C)[C@@H]1CC=C(CN2CCC(CCOC)(C(=O)OCC)CC2)CC1	none
CC(=O)Nc1ccc(C(=O)CSc2nnnn2C2CCCC2)cc1	none
COc1ccc(S(=O)(=O)Nc2nncs2)cc1	Avidin fluor 49
O=C(N/N=C/c1cn(-c2ccccc2)nc1-c1ccc([N+](=O)[O-])cc1)c1ccncc1	none (no result: ABCG2 block, Redox H2O2 prof, ABCB1 block, GSH fluor)
COc1c(O)cc2oc(-c3ccc(O)cc3)cc(=O)c2c1O	none (no result: ABCG2 block, Redox H2O2 prof, ABCB1 block, GSH fluor)
O=C(O)c1cncc(C#CCC2CCCCC2)c1	none (no result: ABCG2 block, Redox H2O2 prof, ABCB1 block, GSH fluor)
COC(=O)c1ccccc1NS(=O)(=O)c1ccc2c3c(cccc13)C(=O)N2	none (no result: ABCG2 block, ABCB1 block, Avidin fluor, GSH fluor)
Cc1c(C(=O)OC(C)C)sc(NC(=O)C2CCCO2)c1C(=O)OC(C)C (stereo not given)	GSH fluor 93
CCOC(=O)CSc1nc2ccccc2c(=O)n1C	none
CN1CCN(c2nc3ccccc3nc2C(C#N)C(=O)OC2CCCCC2)CC1 (stereo not given)	none
CC(C)C(OC(=O)c1cccs1)C(=O)NCc1ccccc1 (stereo not given)	none
CCCCn1[nH]c(-c2ccccc2)cc1=O	none
CC(=O)Nc1ccc(S(=O)(=O)N2CCSC2c2ccc(Cl)cc2)cc1 (stereo not given)	GSH fluor 265
CC1(C)Cc2c(C#N)c(SCC(=O)c3ccccc3)nc(N3CCCC3)c2CO1	none (no result: ABCG2 block, ABCB1 block, Avidin fluor, GSH fluor)
COC(=O)C1CCN(C(=O)C(C)Oc2ccc(Cl)cc2Cl)CC1 (stereo not given)	Avidin fluor 57
COc1ccccc1NC(=O)Nc1ccnn1C1CCCCC1	GSH fluor 266
CCOC(=O)c1cc(-c2ccc(C)cc2)n(CCC(=O)NC(C)CC)c1C (stereo not given)	Avidin fluor 64
Cc1onc(-c2ccccc2Cl)c1C(=O)N1CCCc2ccccc21	none
Cc1ccc(C2=N/C(=C\N3CCCCC3)C(=O)O2)cc1	Avidin fluor 89
CCN(CC)CCCNC(=O)C1c2ccccc2C(=O)N(CCOC)C1c1ccc(F)cc1 (stereo not given)	none
Cn1cc(S(=O)(=O)CC(=O)Nc2ccc3c(c2)OCO3)c2ccccc21	Avidin fluor 194, GSH fluor 91
COc1ccc(-c2noc(Cc3ccc(Cl)cc3)n2)cc1OC	Avidin fluor 67
CN(C(=O)Nc1ccc(C(C)(C)C)cc1)C1CCCCC1	Avidin fluor 70 (no result: ABCG2 block, Redox H2O2 prof, ABCB1 block, GSH fluor)
O=C(O)CCCCCNC(=O)Cn1nnc2ccccc2c1=O	none (no result: ABCG2 block, Redox H2O2 prof, ABCB1 block, GSH fluor)
Cc1ccc2nc(Cl)c3nnnn3c2c1	none
O=C1c2cc(S(=O)(=O)NCCCO)ccc2-c2ccc(S(=O)(=O)NCCCO)cc21	GSH fluor 251
CSc1nc(Cl)cc(Nc2ccc(O)cc2)n1	none
Cn1c(=O)n(Cc2ccccc2)c(=O)c2c1nc1n2CCS1	GSH fluor 266
O=C(CCCn1c(=O)[nH]c2cc(Cl)ccc2c1=O)NCC1CCCO1 (stereo not given)	none
Cc1onc(-c2ccccc2Cl)c1C(=O)OCC(=O)Nc1ccc2c(c1)OCO2	GSH fluor 263
CCCn1c(N)c(NCCN2CCOCC2)c(=O)n(CC(=O)NCc2ccccc2)c1=O	none
COc1ccc2nc(SCC(=O)Nc3ccccc3C)[nH]c2c1	Avidin fluor 64
CCCC(=O)Nc1nc(C)c(-c2csc(Nc3cc(OC)ccc3OC)n2)s1	Avidin fluor 80
CC(=O)c1ccc(NS(=O)(=O)c2ccc(N)cc2)cc1	none
Cn1c(=O)c2c(ncn2CC(=O)Nc2ccccc2N2CCOCC2)n(C)c1=O	Avidin fluor 67
Cn1c(=O)c2c(ncn2CC(=O)Nc2ccccc2Sc2ccccc2)n(C)c1=O	none
Cn1cc(Br)c(NC(=O)/C=C/C(=O)O)n1	none (no result: ABCG2 block, Redox H2O2 prof, ABCB1 block, GSH fluor)
COc1ccc(OCC(O)CNC(=O)c2c(-c3ccccc3)noc2C)cc1 (stereo not given)	none (no result: ABCG2 block, Redox H2O2 prof, ABCB1 block, GSH fluor)
O=C(Cn1cnc2ccccc21)NCc1ccccc1	Avidin fluor 58
Cc1ccc(/C=N/NC(=O)c2ccc3nc[nH]c3c2)o1	Avidin fluor 128 (no result: ABCG2 block, Redox H2O2 prof, ABCB1 block, GSH fluor)
CCn1cc(S(=O)(=O)CC(=O)Nc2ccc3c(c2)OCO3)c2ccccc21	none (no result: ABCG2 block, Redox H2O2 prof, ABCB1 block, GSH fluor)
Cc1nn(-c2ccccc2)c(NC(=O)c2cccs2)c(-c2ccccc2Cl)c1=O	none (no result: ABCG2 block, Redox H2O2 prof, ABCB1 block, GSH fluor)
COc1ccc(Cn2c(=O)n(Cc3ccco3)c(=N)c3c4c(sc32)COC(C)(C)C4)cc1	Avidin fluor 125
Cc1nccn1CCCNCc1c(C(=O)N2CCCCCCC2)nc2ccc(Cl)cn12	none
CC(Oc1ccc(Cl)cc1Cl)c1nc(-c2ccc(NC(=O)c3ccccn3)cc2)no1 (stereo not given)	GSH fluor 108
CCCCC(=O)NC(=S)Nc1ccc(S(=O)(=O)N2CCCC2)cc1	none
CC1CCCC(NC(=O)CCCn2c(=O)[nH]c3cc(Cl)ccc3c2=O)C1C (stereo not given)	Avidin fluor 100
COC(=O)c1ccc(Cl)c(NC(=O)NC23CC4CC(CC(C4)C2)C3)c1	none
O=C(NCC(=O)N(c1cccnc1)C(C(=O)NC1CCCC1)c1cccs1)c1ccco1 (stereo not given)	none
COc1cccc(CC2(CO)CCCN(Cc3ccc(CN4CCCCC4)s3)C2)c1 (stereo not given)	none
CC(C)CCNC(=O)NC(=O)COC(=O)CNC(=O)C1CCCCC1	none
COc1ccc(CN2CCN(S(=O)(=O)c3ccc(F)cc3)CC2)c(OC)c1OC	none
